Measurements taken from ChEMBL document CHEMBL3259675, “Novel N-substituted sophoridinol derivatives as anticancer agents” (Eur J Med Chem, 2014).
Each block holds one compound with its values, some of them ahead of it.

Columns and labels:
HepG2 [1] = experiment: Antiproliferative activity against human HepG2 cells assessed as growth inhibition at 10 ug/ml after 48 hrs by MTT assay; type: functional; details: HepG2, 48 h
How it was run: (§1)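 Cell lines from ATCC, grown in MEM-EBSS with 10% FBS and 1% penicillin-streptomycin at 37 °C, 5% CO2. Seeded at 4000 cells/well, left 24 h, then exposed to a concentration series for 48 h. Growth read by MTT. Percent inhibition was computed at each concentration and IC50 derived from it. Triplicate determinations, reported as mean SD.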

HepG2 [2] = experiment: Antiproliferative activity against human HepG2 cells assessed as growth inhibition after 48 hrs by MTT assay; type: functional, cell-based; details: HepG2, 48 h; how it was run: as §1
HCT-116 = experiment: Antiproliferative activity against human HCT116 cells assessed as growth inhibition after 48 hrs by MTT assay; type: functional, cell-based; details: HCT-116, 48 h; how it was run: as §1
NCI-H1299 = experiment: Antiproliferative activity against human NCI-H1299 cells assessed as growth inhibition after 48 hrs by MTT assay; type: functional, cell-based; details: NCI-H1299, 48 h; how it was run: as §1
[3] = Antiproliferative activity against human U87 cells assessed as growth inhibition after 48 hrs by MTT assay; type: functional, cell-based, U-87MG ATCC; details: U-87 MG; how it was run: as §1
MCF7 = experiment: Antiproliferative activity against human MCF7 cells assessed as growth inhibition after 48 hrs by MTT assay; type: functional, cell-based; details: MCF7, 48 h; how it was run: as §1
KB = experiment: Antiproliferative activity against human KB cells assessed as growth inhibition after 48 hrs by MTT assay; type: functional, cell-based; how it was run: as §1
[4] = Cmax in Sprague-Dawley rat at 5 mg/kg, iv administered as single dose; type: ADME, organism-based; parameters: dose 5 mg/kg, route intravenous; details: in vivo
How it was run: (§2)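 Male rats, 3 per study, each given a single dose of 25 mg/kg orally (ig) or 5 mg/kg iv. PK parameters from non-compartmental analysis. Oral bioavailability calculated from the ig and iv data.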

[5] = Cmax in Sprague-Dawley rat at 25 mg/kg, ig administered as single dose; type: ADME, organism-based; parameters: dose 25 mg/kg, route intragastric; details: in vivo, po; how it was run: as §2
[6] = Tmax in Sprague-Dawley rat at 5 mg/kg, iv administered as single dose; type: ADME, organism-based; parameters: dose 5 mg/kg, route intravenous; details: in vivo; how it was run: as §2
[7] = Tmax in Sprague-Dawley rat at 25 mg/kg, ig administered as single dose; type: ADME, organism-based; parameters: dose 25 mg/kg, route intragastric; details: in vivo, po; how it was run: as §2
[8] = AUC (0 to time) in Sprague-Dawley rat at 5 mg/kg, iv administered as single dose; type: ADME, organism-based; parameters: dose 5 mg/kg, route intravenous; details: plasma
How it was run: (§3)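 Single dose given to three male rats per study, by oral gavage or intravenous injection. AUC was derived by non-compartmental analysis, n = 3.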

[9] = AUC (0 to time) in Sprague-Dawley rat at 25 mg/kg, ig administered as single dose; type: ADME, organism-based; parameters: dose 25 mg/kg, route intragastric; details: plasma, po; how it was run: as §3
[10] = Mean residence time in Sprague-Dawley rat at 5 mg/kg, iv administered as single dose; type: ADME, organism-based; parameters: dose 5 mg/kg, route intravenous; details: in vivo; how it was run: as §2
[11] = Mean residence time in Sprague-Dawley rat at 25 mg/kg, ig administered as single dose; type: ADME, organism-based; parameters: dose 25 mg/kg, route intragastric; details: in vivo, po; how it was run: as §2
[12] = Half life in Sprague-Dawley rat at 5 mg/kg, iv administered as single dose; type: ADME, organism-based; parameters: dose 5 mg/kg, route intravenous; details: in vivo; how it was run: as §2
[13] = Half life in Sprague-Dawley rat at 25 mg/kg, ig administered as single dose; type: ADME, organism-based; parameters: dose 25 mg/kg, route intragastric; details: in vivo, po; how it was run: as §2
[14] = Oral bioavailability in Sprague-Dawley rat at 25 mg/kg administered as single dose; type: ADME, organism-based; details: in vivo; how it was run: as §2
Mus musculus [15] = experiment: Toxicity in mouse at 250 to 1000 mg/kg, ig; type: organism-based; parameters: dose 250-1000 mg/kg, route intragastric; details: in vivo, po
How it was run: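 Single-dose toxicity in mice: compound given intragastrically at 250, 500 or 1000 mg/kg, with deaths monitored.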

Mus musculus [16] = experiment: Toxicity in mouse assessed as body weight at 250 to 1000 mg/kg, ig; type: organism-based; parameters: dose 250-1000 mg/kg, route intragastric; details: in vivo, po
HepG2 [17] = experiment: Cell cycle arrest in human HepG2 cells assessed as accumulation at G0/G1 phase at 2.5 ug/ml after 24 hrs by FACS flow cytometric analysis (reference value: 4.1 %); type: functional; details: HepG2, 24 h
How it was run: (§4)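 HepG2 cells exposed to 0, 2.5, 5 or 10 µg/ml for 24 h, then harvested. Fixed in 70% ethanol and held at −20 °C. Cell-cycle distribution determined by flow cytometry, with untreated cells as control.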

HepG2 [18] = experiment: Cell cycle arrest in human HepG2 cells assessed as accumulation at G0/G1 phase at 5 ug/ml after 24 hrs by FACS flow cytometric analysis (reference value: 4.1 %); type: functional; details: HepG2, 24 h; how it was run: as §4
HepG2 [19] = experiment: Cell cycle arrest in human HepG2 cells assessed as accumulation at G0/G1 phase at 10 ug/ml after 24 hrs by FACS flow cytometric analysis (reference value: 4.1 %); type: functional; details: HepG2, 24 h; how it was run: as §4

SMILES: CCCCN1C[C@H]2CCCN3CCC[C@@H]([C@H]23)[C@H]1CCCCO
- inhibition at 10 µg/mL (HepG2 [1]): 19.7%

SMILES: CC(C)(C)CN1C[C@H]2CCCN3CCC[C@@H]([C@H]23)[C@H]1CCCCO
- inhibition at 10 µg/mL (HepG2 [1]): 95.7%

SMILES: CC(C)CN1C[C@H]2CCCN3CCC[C@@H]([C@H]23)[C@H]1CCCCO
- inhibition at 10 µg/mL (HepG2 [1]): 9.1%

SMILES: OCCCC[C@@H]1[C@H]2CCCN3CCC[C@H](CN1Cc1ccccc1)[C@@H]23
- inhibition at 10 µg/mL (HepG2 [1]): 18.7%

SMILES: Cc1ccc(CN2C[C@H]3CCCN4CCC[C@@H]([C@H]34)[C@H]2CCCCO)cc1
- inhibition at 10 µg/mL (HepG2 [1]): 17.8%

SMILES: OCCCC[C@@H]1[C@H]2CCCN3CCC[C@H](CN1Cc1ccccc1F)[C@@H]23
- inhibition at 10 µg/mL (HepG2 [1]): 30.9%

SMILES: OCCCC[C@@H]1[C@H]2CCCN3CCC[C@H](CN1Cc1cccc(F)c1)[C@@H]23
- inhibition at 10 µg/mL (HepG2 [1]): 24.3%

SMILES: OCCCC[C@@H]1[C@H]2CCCN3CCC[C@H](CN1Cc1ccc(F)cc1)[C@@H]23
- inhibition at 10 µg/mL (HepG2 [1]): 35.7%

SMILES: OCCCC[C@@H]1[C@H]2CCCN3CCC[C@H](CN1Cc1ccccc1Cl)[C@@H]23
- inhibition at 10 µg/mL (HepG2 [1]): 88.1%

- IC50 (HepG2 [2]): 9.37 µM
- IC50 (HCT-116): 10.6 µM
- IC50 (NCI-H1299): 5.55 µM
- IC50 (MCF7): 5.73 µM
- IC50 (KB): 19.7 µM
- Cmax [4]: 3.43 µM
- Cmax [5]: 5.25 µM
- Tmax [6]: 0.25 h
- Tmax [7]: 0.66 h
- AUC [8]: 20.5 µM·h
- AUC [9]: 18.6 µM·h
- MRT [10]: 2.39 h
- MRT [11]: 3.28 h
- half-life [12]: 4.46 h
- half-life [13]: 3.87 h
- bioavailability [14]: 18%
SMILES: OCCCC[C@@H]1[C@H]2CCCN3CCC[C@H](CN1Cc1ccc(Cl)cc1)[C@@H]23
- inhibition at 10 µg/mL (HepG2 [1]): 87.7%
- IC50 [3]: 4.52 µM
- Activity (Mus musculus [15]): Non-toxic
- Activity (Mus musculus [16]): Non-toxic
- inhibition at 2.5 µg/mL (HepG2 [17]): 4.1%
- inhibition at 5 µg/mL (HepG2 [18]): 3.3%
- inhibition at 10 µg/mL (HepG2 [19]): 3.3%

SMILES: OCCCC[C@@H]1[C@H]2CCCN3CCC[C@H](CN1Cc1ccncc1)[C@@H]23
- inhibition at 10 µg/mL (HepG2 [1]): 1.2%

SMILES: OCCCC[C@@H]1[C@H]2CCCN3CCC[C@H](CN1Cc1ccco1)[C@@H]23
- inhibition at 10 µg/mL (HepG2 [1]): 33.2%

SMILES: OCCCC[C@@H]1[C@H]2CCCN3CCC[C@H](CN1CCc1ccccc1)[C@@H]23
- inhibition at 10 µg/mL (HepG2 [1]): 34.6%

SMILES: CCOCCCC[C@@H]1[C@H]2CCCN3CCC[C@H](CN1Cc1ccccc1)[C@@H]23
- inhibition at 10 µg/mL (HepG2 [1]): 2.1%

SMILES: COCCCC[C@@H]1[C@H]2CCCN3CCC[C@H](CN1Cc1ccc(F)cc1)[C@@H]23
- inhibition at 10 µg/mL (HepG2 [1]): 6.8%

SMILES: CCOCCCC[C@@H]1[C@H]2CCCN3CCC[C@H](CN1Cc1ccc(F)cc1)[C@@H]23
- inhibition at 10 µg/mL (HepG2 [1]): 5.1%

SMILES: COCCCC[C@@H]1[C@H]2CCCN3CCC[C@H](CN1Cc1ccc(Cl)cc1)[C@@H]23
- inhibition at 10 µg/mL (HepG2 [1]): 0.3%

SMILES: CCOCCCC[C@@H]1[C@H]2CCCN3CCC[C@H](CN1Cc1ccc(Cl)cc1)[C@@H]23
- inhibition at 10 µg/mL (HepG2 [1]): 0.2%

SMILES: COC(=O)CCC[C@@H]1[C@H]2CCCN3CCC[C@@H](CN1Cc1ccc(F)cc1)[C@@H]23
- inhibition at 10 µg/mL (HepG2 [1]): 0.8%

SMILES: OCCCC[C@@H]1[C@H]2CCCN3CCC[C@@H](CN1Cc1ccc(F)cc1)[C@@H]23
- inhibition at 10 µg/mL (HepG2 [1]): 0.1%

SMILES: OCCCC[C@@H]1[C@H]2CCCN3CCC[C@@H](CN1Cc1ccc(Cl)cc1)[C@@H]23
- inhibition at 10 µg/mL (HepG2 [1]): 4.9%

- IC50 (HepG2 [2]): 15.4 µg/mL
SMILES: O=C(O)CCC[C@@H]1[C@H]2CCCN3CCC[C@H](CN1C(=O)CBr)[C@@H]23

SMILES: O=C1CCC[C@@H]2[C@H]3CCCN4CCC[C@H](CN12)[C@@H]34 [SOPHORIDINE]
- IC50 (HepG2 [2]): > 20 µg/mL

- IC50 (HepG2 [2]): 1.66 µM
- IC50 (HCT-116): 4.32 µM
- IC50 (NCI-H1299): 11 µM
- IC50 (MCF7): 14.3 µM
- IC50 (KB): > 200 µM
SMILES: CC[C@@]1(O)C(=O)OCc2c1cc1n(c2=O)Cc2cc3c(CN(C)C)c(O)ccc3nc2-1 [TOPOTECAN]
- inhibition at 10 µg/mL (HepG2 [1]): 72.6%
- IC50 [3]: 0.16 µM
